{"source": "ChEMBL document CHEMBL1141332", "about": "“Cytotoxic metabolites from an Indonesian sponge Lendenfeldia sp” (J Nat Prod, 2007)", "key": {"[1]": {"target": "T1, Hypoxia inducible factors; HIF-1-alpha, HIF-2-alpha (Homo sapiens, UniProt Q16665+Q99814)", "assay": "Inhibition of HIF1 activity in human T47D cells by cell based reporter assay", "method_in_brief": "(§1)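 T47D cells grown in DMEM/F12 with glutamine, 10% FCS and penicillin/streptomycin at 37 °C under 5% CO2, then transiently transfected with the pHRE-TK-Luc reporter. Compounds from DMSO stocks were tested at half-log concentrations for 16 h, with luciferase read-out. IC50 was taken from curve fits of triplicate experiments.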"}, "[2]": {"target": "T1, Hypoxia inducible factors; HIF-1-alpha, HIF-2-alpha", "assay": "Inhibition of 1, 10-phenanthroline-induced HIF1 activity in human T47D cells by cell based reporter assay", "method_in_brief": "as §1"}, "T47D [3]": {"tested_on": "T47D", "assay": "Inhibition of human T47D cells assessed as cell viability under hypoxic condition after 48 hrs", "format": "functional, cell-based", "method_in_brief": "(§2)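 Neutral Red proliferation/viability assay on T47D or MDA-MB-231 cells kept in DMEM/F12 with 10% FCS at 37 °C under 5% CO2, with 48 h compound exposure. Read-out was OD540, and % inhibition = 1 − OD540(treated)/OD540(control). IC50 was derived from the concentration–response data.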"}, "T47D [4]": {"tested_on": "T47D", "assay": "Cell viability of human T47D cells under hypoxic condition after 16 hrs", "format": "functional, cell-based"}, "T47D [5]": {"tested_on": "T47D", "assay": "Inhibition of human T47D cells assessed as cell viability under normoxic condition after 48 hrs", "format": "functional, cell-based", "method_in_brief": "as §2"}, "MDA-MB-231 [6]": {"tested_on": "MDA-MB-231", "assay": "Inhibition of human MDA-MB-231 cells assessed as cell viability under hypoxic condition after 48 hrs", "format": "functional, cell-based", "settings": "MDA-MB-231, 48 h", "method_in_brief": "as §2"}, "MDA-MB-231 [7]": {"tested_on": "MDA-MB-231", "assay": "Inhibition of human MDA-MB-231 cells assessed as cell viability under normoxic condition after 48 hrs", "format": "functional, cell-based", "settings": "MDA-MB-231, 48 h", "method_in_brief": "as §2"}}, "data": [{"smiles": "COc1ccc2c(O)c(O)ccc2c1-c1c(OC)ccc2c(O)c(O)ccc12", "values": [{"measurement": "IC50", "setting": "[1]", "value": 4.3, "unit": "µM"}, {"measurement": "IC50", "setting": "[2]", "value": 5.1, "unit": "µM"}, {"measurement": "IC50", "setting": "T47D [3]", "value": 8.3, "unit": "µM"}, {"measurement": "IC50", "setting": "T47D [4]", "value": 19, "unit": "µM"}, {"measurement": "IC50", "setting": "T47D [5]", "value": 8.7, "unit": "µM"}, {"measurement": "IC50", "setting": "MDA-MB-231 [6]", "value": 7, "unit": "µM"}, {"measurement": "IC50", "setting": "MDA-MB-231 [7]", "value": 6, "unit": "µM"}]}]}
